Laboratory results taken from ChEMBL document CHEMBL4371003, “Discovery of Novel Dual Mechanism of Action Src Signaling and Tubulin Polymerization Inhibitors (KX2-391 and KX2-361)” (J Med Chem, 2018).

Assays:
NCI-H460 [1] = experiment: Antitumor activity against human NCI-H460 cells; type: functional, cell-based
HT-29 [2] = experiment: Antiproliferative activity against human HT-29 cells in presence of 1.5% FCS by BrdU incorporation assay; type: functional, cell-based
[3] = Oral bioavailability in mouse; type: ADME, organism-based; conditions: in vivo
HT-29 [4] = experiment: Antiproliferative activity against human HT-29 cells; type: functional
[5] = Antiproliferative activity against human PC3MLN4 cells; type: functional
KM12 = experiment: Antiproliferative activity against human KM12 cells by BrdU incorporation assay; type: functional
HT-29 [6] = experiment: Antiproliferative activity against human HT-29 cells in presence of 0.5% FCS; type: functional, cell-based
Homo sapiens [7] = organism: Homo sapiens; experiment: Inhibition of SRC 527F mutant (unknown origin) expressed in mouse SYF cells assessed as inhibition of cell growth in presence of 10% FCS; type: cell-based
Homo sapiens [8] = organism: Homo sapiens; experiment: Inhibition of SRC 527F mutant (unknown origin) expressed in mouse SYF cells assessed as inhibition of cell growth in presence of 2% FCS; type: cell-based
[9] = molecular target: T1, Proto-oncogene tyrosine-protein kinase Src (Homo sapiens, UniProt P12931); experiment: Inhibition of human c-SRC expressed in mouse NIH/3T3 cells assessed as reduction in cell growth; type: cell-based
Bcr/Abl fusion protein = Bcr/Abl fusion protein (Homo sapiens, UniProt P00519); experiment: Inhibition of BCR/ABL (unknown origin); type: protein assay
SK-OV-3 = experiment: Antiproliferative activity against human SKOV3 cells; type: functional
[10] = Antiproliferative activity against human PC3MM2 cells; type: functional
L3.6pl = experiment: Antiproliferative activity against human L3.6PL cells; type: functional
MDA-MB-231 = experiment: Antiproliferative activity against human MDA-MB-231 cells; type: functional
A549 = experiment: Antiproliferative activity against human A549 cells; type: functional
Huh-7 = experiment: Antiproliferative activity against human HuH7 cells; type: functional
769-P = experiment: Antiproliferative activity against human 769-P cells; type: functional
K562 = experiment: Antiproliferative activity against human K562 cells; type: functional
K-562R = experiment: Antiproliferative activity against human K562R cells; type: functional
MOLT-4 = experiment: Antiproliferative activity against human MOLT4 cells; type: functional
CCRF-HSB-2 = experiment: Antiproliferative activity against human CCRF-HSB2 cells; type: functional
Jurkat = experiment: Antiproliferative activity against human Jurkat cells; type: functional
KG-1 = experiment: Antiproliferative activity against human KG1 cells; type: functional
RPMI-8226 = experiment: Antiproliferative activity against human RPMI8226 cells; type: functional
RL = experiment: Antiproliferative activity against human RL cells; type: functional
NCI-H460 [11] = experiment: Antiproliferative activity against human H460 cells; type: functional
NCI-H226 = experiment: Antiproliferative activity against human NCI-H226 cells; type: functional
HCT-116 = experiment: Antiproliferative activity against human HCT116 cells; type: functional
SW-620 = experiment: Antiproliferative activity against human SW620 cells; type: functional
[12] = Ratio of AUC in brain to plasma of mouse at 10 mg/kg, po; type: ADME, organism-based; conditions: brain and plasma, read-out: Ratio AUC
[13] = Drug uptake in mouse brain at 10 mg/kg, po relative to peripheral drug level; type: ADME, organism-based
Method in brief: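 Mice dosed orally at 10 mg/kg; brain and plasma exposure measured as AUC and expressed as brain-to-plasma AUC ratio.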

[14] = molecular target: T1, Proto-oncogene tyrosine-protein kinase Src; experiment: Inhibition of Src (unknown origin)
MES-SA/Dx5 = experiment: Antiproliferative activity against human MES-SA/Dx5 cells; type: functional
NCI/ADR-RES = experiment: Antiproliferative activity against human NCI/ADR-RES cells; type: functional
[15] = Half life in po dosed mouse; type: ADME, organism-based; conditions: in vivo
[16] = Half life in rat; type: ADME; conditions: in vivo
[17] = Half life in dog; type: ADME, Canis lupus familiaris; conditions: in vivo
[18] = Drug absorption in po dosed rat; type: ADME, organism-based; conditions: in vivo, read-out: Drug absorption
[19] = Drug absorption in po dosed dog; type: ADME, organism-based, Canis lupus familiaris; conditions: in vivo, read-out: Drug absorption
[20] = Ratio of AUC in tumor to plasma of mouse xenografted with human HT-29 cells at 5 mg/kg, po; type: ADME, organism-based; conditions: tumor and plasma, read-out: Ratio AUC
[21] = Cmax in solid tumor patient at 40 mg, po during phase 1 clinical trial; type: ADME, organism-based; set-up: dose 40 mg, route oral; conditions: human, in vivo
Method in brief: (§1)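 Phase 1 trial in late-stage solid tumor patients: continuous twice-daily oral dosing, first in 4-week cycles of 3 weeks on and 1 week off, later without the off week. Plasma PK (Cmax, Tmax, half-life, Vz/F) recorded at each dose level; Cmax given in ng/ml and nM.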

[22] = Tmax in solid tumor patient at 40 mg, po during phase 1 clinical trial; type: ADME, organism-based; conditions: human, in vivo
[23] = Half life in solid tumor patient at 40 mg, po during phase 1 clinical trial; type: ADME, organism-based; conditions: human, in vivo
[24] = Apparent volume of distribution in solid tumor patient at 40 mg, po during phase 1 clinical trial; type: ADME, organism-based; conditions: human, in vivo, read-out: Vz/F; method in brief: as §1
[25] = Cmax in solid tumor patient at 80 mg, po BID during phase 1 clinical trial; type: ADME, organism-based; set-up: dose 80 mg, route oral; conditions: human, in vivo; method in brief: as §1
[26] = Cmax in solid tumor patient at 50 mg, po BID measured during first monthly cycle during phase 1 clinical trial; type: ADME, organism-based; set-up: dose 50 mg, route oral; conditions: human, in vivo; method in brief: as §1
[27] = Cmax in CRPC patient at 40 mg, po BID during phase 2 trial by LC-MS analysis; type: ADME, organism-based; set-up: dose 40 mg, route oral; conditions: human, in vivo
[28] = Cmax in AML patient at 120 mg, po qd; type: ADME, organism-based; set-up: dose 120 mg, route oral; conditions: human, in vivo
Method in brief: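 Phase 1b study in elderly advanced AML patients with repeated once-daily oral dosing; plasma and bone-marrow drug concentrations measured.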

[29] = Half life in AML patient at 120 mg, po qd; type: ADME, organism-based; conditions: human, in vivo
[30] = molecular target: Tyrosine-protein kinase Lyn (Homo sapiens, UniProt P07948); experiment: Inhibition of LYN (unknown origin)
BCR/ABL1 (Mus musculus) = BCR/ABL1 (Mus musculus) (UniProt P00520+Q6PAJ1); conditions: Homo sapiens
[31] = test system: Bcr/Abl fusion protein (Homo sapiens), P00519+P11274 [E255K]
[32] = test system: Bcr/Abl fusion protein (Homo sapiens), P00519+P11274 [T315I]; conditions: Mus musculus

T1 sequence (P12931 2-536 limits assumed): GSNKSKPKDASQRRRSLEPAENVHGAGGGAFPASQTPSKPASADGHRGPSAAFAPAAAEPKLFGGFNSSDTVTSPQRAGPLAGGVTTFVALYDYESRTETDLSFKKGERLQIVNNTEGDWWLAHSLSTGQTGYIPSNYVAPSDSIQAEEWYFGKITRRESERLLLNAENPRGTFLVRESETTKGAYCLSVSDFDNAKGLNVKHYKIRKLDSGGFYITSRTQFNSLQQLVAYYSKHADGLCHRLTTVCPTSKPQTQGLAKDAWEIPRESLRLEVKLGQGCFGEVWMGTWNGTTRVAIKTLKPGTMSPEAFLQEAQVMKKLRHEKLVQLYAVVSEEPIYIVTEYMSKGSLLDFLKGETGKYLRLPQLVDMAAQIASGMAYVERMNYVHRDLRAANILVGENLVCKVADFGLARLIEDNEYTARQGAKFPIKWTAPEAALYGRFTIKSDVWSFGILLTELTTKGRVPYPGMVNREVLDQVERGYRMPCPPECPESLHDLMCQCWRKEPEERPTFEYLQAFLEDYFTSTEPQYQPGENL
Sequence of Tyrosine-protein kinase Lyn (P07948 whole entry): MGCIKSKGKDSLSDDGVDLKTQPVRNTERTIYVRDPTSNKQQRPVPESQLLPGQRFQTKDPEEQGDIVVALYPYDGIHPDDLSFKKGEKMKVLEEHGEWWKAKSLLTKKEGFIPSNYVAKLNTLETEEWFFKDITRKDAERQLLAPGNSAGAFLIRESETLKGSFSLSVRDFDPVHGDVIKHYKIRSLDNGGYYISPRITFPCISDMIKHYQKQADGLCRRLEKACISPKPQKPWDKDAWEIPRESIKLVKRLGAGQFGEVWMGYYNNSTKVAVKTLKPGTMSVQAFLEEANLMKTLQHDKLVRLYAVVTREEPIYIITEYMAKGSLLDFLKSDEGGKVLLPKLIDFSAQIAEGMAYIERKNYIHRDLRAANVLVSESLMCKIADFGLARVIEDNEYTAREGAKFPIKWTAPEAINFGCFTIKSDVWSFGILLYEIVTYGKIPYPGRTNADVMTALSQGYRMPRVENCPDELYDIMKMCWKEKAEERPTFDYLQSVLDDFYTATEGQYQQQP
Sequence of BCR/ABL1 (Mus musculus) (P00520 whole entry, looked up, the tested form may be a part): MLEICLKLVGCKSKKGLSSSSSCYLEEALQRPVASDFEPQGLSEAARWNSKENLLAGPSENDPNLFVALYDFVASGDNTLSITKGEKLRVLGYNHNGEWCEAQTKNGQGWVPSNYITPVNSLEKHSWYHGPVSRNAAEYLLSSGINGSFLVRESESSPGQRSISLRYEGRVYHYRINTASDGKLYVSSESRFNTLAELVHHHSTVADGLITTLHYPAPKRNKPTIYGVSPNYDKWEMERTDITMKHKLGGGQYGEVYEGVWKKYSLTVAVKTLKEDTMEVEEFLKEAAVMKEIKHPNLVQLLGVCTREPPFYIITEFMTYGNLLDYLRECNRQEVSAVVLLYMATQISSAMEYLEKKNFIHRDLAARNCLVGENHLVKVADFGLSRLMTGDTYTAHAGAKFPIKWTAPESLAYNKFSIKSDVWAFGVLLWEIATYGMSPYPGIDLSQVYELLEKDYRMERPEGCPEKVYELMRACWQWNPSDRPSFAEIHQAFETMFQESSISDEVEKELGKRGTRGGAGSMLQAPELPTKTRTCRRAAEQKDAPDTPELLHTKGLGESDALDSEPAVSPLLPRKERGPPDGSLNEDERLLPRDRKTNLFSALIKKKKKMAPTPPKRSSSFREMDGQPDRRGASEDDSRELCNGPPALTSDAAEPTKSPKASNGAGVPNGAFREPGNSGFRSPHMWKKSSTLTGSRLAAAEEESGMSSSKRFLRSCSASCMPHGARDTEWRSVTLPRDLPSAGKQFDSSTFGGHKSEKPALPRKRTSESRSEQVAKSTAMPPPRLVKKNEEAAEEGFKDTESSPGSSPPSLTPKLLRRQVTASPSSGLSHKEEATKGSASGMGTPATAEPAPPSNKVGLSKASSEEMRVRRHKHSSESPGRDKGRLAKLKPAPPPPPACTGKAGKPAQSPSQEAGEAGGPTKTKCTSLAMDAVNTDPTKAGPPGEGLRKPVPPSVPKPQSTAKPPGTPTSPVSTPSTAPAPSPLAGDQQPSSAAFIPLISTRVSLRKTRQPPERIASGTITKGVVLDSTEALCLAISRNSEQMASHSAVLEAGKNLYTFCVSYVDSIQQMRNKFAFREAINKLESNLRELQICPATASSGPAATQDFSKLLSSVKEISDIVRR
Sequence of BCR/ABL1 (Mus musculus) (Q6PAJ1 whole entry, looked up, the tested form may be a part): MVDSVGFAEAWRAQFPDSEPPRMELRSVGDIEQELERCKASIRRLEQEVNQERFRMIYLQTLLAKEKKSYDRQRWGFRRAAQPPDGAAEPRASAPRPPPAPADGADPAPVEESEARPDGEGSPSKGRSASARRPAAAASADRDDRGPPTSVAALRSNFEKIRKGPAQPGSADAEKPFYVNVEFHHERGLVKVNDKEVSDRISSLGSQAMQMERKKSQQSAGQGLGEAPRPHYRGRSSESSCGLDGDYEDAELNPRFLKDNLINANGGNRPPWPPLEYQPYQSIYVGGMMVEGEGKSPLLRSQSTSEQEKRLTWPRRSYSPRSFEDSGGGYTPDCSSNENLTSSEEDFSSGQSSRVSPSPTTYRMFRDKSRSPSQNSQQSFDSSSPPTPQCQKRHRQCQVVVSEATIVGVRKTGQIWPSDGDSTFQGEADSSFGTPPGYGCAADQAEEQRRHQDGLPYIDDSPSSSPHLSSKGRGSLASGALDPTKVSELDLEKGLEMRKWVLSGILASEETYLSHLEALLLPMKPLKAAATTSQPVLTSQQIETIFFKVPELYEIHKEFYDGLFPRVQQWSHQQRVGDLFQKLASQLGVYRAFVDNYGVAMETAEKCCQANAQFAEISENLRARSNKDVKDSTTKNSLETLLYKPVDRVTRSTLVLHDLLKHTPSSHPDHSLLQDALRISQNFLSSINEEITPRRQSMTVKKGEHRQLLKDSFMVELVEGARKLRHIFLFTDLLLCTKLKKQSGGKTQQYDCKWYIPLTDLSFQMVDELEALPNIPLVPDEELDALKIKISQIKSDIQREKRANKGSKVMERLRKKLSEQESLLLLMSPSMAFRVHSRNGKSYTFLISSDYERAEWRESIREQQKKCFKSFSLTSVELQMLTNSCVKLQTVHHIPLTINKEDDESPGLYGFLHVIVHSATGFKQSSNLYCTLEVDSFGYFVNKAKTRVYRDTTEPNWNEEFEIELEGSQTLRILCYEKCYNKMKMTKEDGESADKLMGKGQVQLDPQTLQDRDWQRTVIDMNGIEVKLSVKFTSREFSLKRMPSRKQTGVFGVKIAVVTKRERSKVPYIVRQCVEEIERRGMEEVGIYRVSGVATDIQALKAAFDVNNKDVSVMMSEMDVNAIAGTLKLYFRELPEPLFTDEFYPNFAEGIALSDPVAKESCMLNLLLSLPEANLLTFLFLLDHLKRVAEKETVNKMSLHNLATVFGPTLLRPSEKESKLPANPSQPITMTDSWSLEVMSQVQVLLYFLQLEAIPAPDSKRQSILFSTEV

Q: For `O=C(NCc1cccc(F)c1)c1cc2cc(F)ccc2[nH]1`, which IC50 (NCI-H460 [1]) is on record?
A: 15000 nM

Q: For `O=C(Cc1ccc(-c2ccc(OCCN3CCOCC3)cc2)cn1)NCc1cccc(F)c1`, which IC50 (HT-29 [2]) is on record?
A: 111 nM

Q: What about the bioavailability [3] of the same compound?
A: 64%

Q: For `C#CCCCN(CCOc1ccc(-c2ccc(CC(=O)NCc3ccccc3)nc2)cc1)C(=O)c1ccc(C(=O)c2ccccc2)cc1`, which GI50 (HT-29 [4]) is on record?
A: 28 nM

Q: What about the GI50 [5] of the same compound?
A: 45 nM

Q: Which IC50 (HT-29 [2]) does the source give for `O=C(Cc1ccc(-c2ccccc2)cc1)NCc1cccc(F)c1` here?
A: 877 nM

Q: And the GI50 (KM12)?
A: 410 nM

Q: For `O=C(Cc1ccc(-c2ccc(OCCN3CCOCC3)cc2)cn1)NCc1ccccc1` [TIRBANIBULIN], which IC50 (HT-29 [2]) is on record?
A: 23 nM

Q: What about the bioavailability [3] of the same compound?
A: 49%

Q: What about the IC50 (HT-29 [6]) of the same compound?
A: 5 nM

Q: What about the GI50 (Homo sapiens [7]) of the same compound?
A: 123 nM

Q: What about the GI50 (Homo sapiens [8]) of the same compound?
A: 23 nM

Q: And the GI50 [9]?
A: 20 nM

Q: What about the GI50 (HT-29 [4]) of the same compound?
A: 25 nM

Q: And the IC50 (Bcr/Abl fusion protein)?
A: 100 to 200 nM

Q: What about the GI50 (SK-OV-3) of the same compound?
A: 10 nM

Q: And the GI50 [10]?
A: 9 nM

Q: And the GI50 (L3.6pl)?
A: 25 nM

Q: And the GI50 (MDA-MB-231)?
A: 20 nM

Q: And the GI50 (A549)?
A: 9 nM

Q: What about the GI50 (Huh-7) of the same compound?
A: 9 nM

Q: And the GI50 (769-P)?
A: 45 nM

Q: What about the GI50 (K562) of the same compound?
A: 13 nM

Q: What about the GI50 (K-562R) of the same compound?
A: 0.64 nM

Q: And the GI50 (MOLT-4)?
A: 13 nM

Q: And the GI50 (CCRF-HSB-2)?
A: 12 nM

Q: What about the GI50 (Jurkat) of the same compound?
A: 10 nM

Q: And the GI50 (KG-1)?
A: 16 nM

Q: And the GI50 (RPMI-8226)?
A: 40 nM

Q: What about the GI50 (RL) of the same compound?
A: 19 nM

Q: What about the GI90 (NCI-H460 [11]) of the same compound?
A: 162 nM

Q: And the GI50 (NCI-H460 [11]; Homo sapiens, NCI-H460)?
A: 51 nM

Q: And the GI90 (NCI-H226)?
A: 490 nM

Q: What about the GI50 (NCI-H226; Homo sapiens, NCI-H226) of the same compound?
A: 98 nM

Q: And the GI90 (HCT-116)?
A: 195 nM

Q: What about the GI50 (HCT-116; Homo sapiens, HCT-116) of the same compound?
A: 31 nM

Q: And the GI90 (SW-620)?
A: 903 nM

Q: What about the GI50 (SW-620; Homo sapiens, SW-620) of the same compound?
A: 109 nM

Q: And the Kp [12]?
A: 0.42

Q: What about the Drug uptake [13] of the same compound?
A: 42%

Q: And the IC50 [14]?
A: 46000 nM

Q: What about the GI50 (MES-SA/Dx5) of the same compound?
A: 34 nM

Q: And the GI50 (NCI/ADR-RES)?
A: 56 nM

Q: And the GI50 [5]?
A: 40 nM

Q: What about the half-life [15] of the same compound?
A: 1 h

Q: What about the half-life [16] of the same compound?
A: 2 h

Q: What about the half-life [17] of the same compound?
A: 8 h

Q: What about the Fa [18] of the same compound?
A: 50 to 90%

Q: And the Fa [19]?
A: 50 to 90%

Q: And the Kp [20]?
A: 1.52

Q: And the Cmax [21]?
A: 80 ng/mL

Q: And the Tmax [22]?
A: 1 h

Q: What about the half-life [23] of the same compound?
A: 4 h

Q: What about the Vd/F [24] of the same compound?
A: 681 L

Q: What about the Cmax [25] of the same compound?
A: 273 ng/mL

Q: And the Cmax [26]?
A: 231 ng/mL

Q: What about the Cmax [27] of the same compound?
A: 61 ng/mL

Q: And the Cmax [28]?
A: 218 ng/mL

Q: What about the half-life [29] of the same compound?
A: 2.2 h

Q: And the IC50 [30]?
A: 100 to 200 nM

Q: What about the GI50 (BCR/ABL1 (Mus musculus)) of the same compound?
A: 85 nM

Q: And the GI50 [31]?
A: 80 nM

Q: What about the GI50 [32] of the same compound?
A: 35 nM

Q: For `O=C(Cc1ccc(-c2ccccc2)cn1)NCc1cccc(F)c1`, which IC50 (HT-29 [2]) is on record?
A: 338 nM

Q: And the bioavailability [3]?
A: 4%
